pIC50: −log10 of the molar value. Active and inactive are the calls of the source. The rule behind the calls is not given here.
Tests used:
[1] = Inhibition of HIV1 integrase activity assessed as suppression of viral replication in human MT2 cells; assay type: cell-based; settings: Human immunodeficiency virus 1, MT2
[2] = Selectivity index, ratio of CC50 for human MT4 cells to IC50 for wild type HIV1 NL4-3 infected in human MT4 cells; assay type: functional
Method in brief: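 Index is CC50 (cytotoxicity in MT-4 cells) divided by IC50 (inhibition of HIV-1/NL4-3 replication in MT-4 lymphocytes). Values are from three separate experiments. A ratio below 5 was scored as no selective anti-HIV activity.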

[3] = system: Human immunodeficiency virus 1; assay: Antiviral activity against wild type HIV1 NL4-3 infected in human MT4 cells by p24 ELISA; assay type: functional, cell-based; settings: Human immunodeficiency virus 1, NL4-3, MT4
Method in brief: (§1)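 Replication-inhibition IC50 values in MT-4 cells, each from three separate experiments.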

[4] = Inhibition of HIV1 integrase activity assessed as suppression of viral replication in human H9 cells; assay type: cell-based; settings: Human immunodeficiency virus 1, H9
[5] = system: Human immunodeficiency virus 1; assay: Resistance index, ratio of IC50 for bevirimat-resistant HIV1 NL4-3 harboring GagV370A mutant infected in human MT4 cells to IC50 for wild type HIV1 NL4-3 infected in human MT4 cells; assay type: functional
[6] = Cytotoxicity against human MT4 cells assessed as reduction in cell viability after 2 days by CytoTox-Glo assay; assay type: toxicity, cell-based; settings: mt4, 48 h
[7] = system: Human immunodeficiency virus 1; assay: Potency index, ratio of IC50 for Bevirimat to IC50 for test compound for antiviral activity against bevirimat-resistant HIV1 NL4-3 harboring GagV370A mutant infected in human MT4 cells by p24 ELISA; assay type: functional
[8] = system: Human immunodeficiency virus 1; assay: Antiviral activity against bevirimat-resistant HIV1 NL4-3 harboring GagV370A mutant infected in human MT4 cells by p24 ELISA; assay type: functional, cell-based; settings: Human immunodeficiency virus 1, NL4-3, MT4; method in brief: as §1
[9] = system: Human immunodeficiency virus 1; assay: Antiinfective activity against wild type HIV1 NL4-3 assessed as inhibition of viral infection by measuring viral infection level in human TZM-bl cells at 2 uM after 48 hrs by luciferase reporter gene assay (reference value: 100%); assay type: functional; set-up: scale not given: the % may be the effect or the level left
Method in brief: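 NL4-3 infection of TZM-bl cells with each compound at 2 µM, read by luminescence. Infection without compound served as control. % control infection = 100 × RLU(compound)/RLU(control).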

[10] = Half life in human liver microsomes at 1 uM in presence of NADPH by LC/MS/MS analysis; assay type: ADME
COS = assay: Inhibition of wild type HIV1 NL4-3 Env-mediated cell-cell fusion between viral envelope expressing virus-infected African green monkey COS cells to human TZM-bl cells incubated overnight by luciferase reporter gene assay; assay type: cell-based; settings: Human immunodeficiency virus 1
[11] = system: Human immunodeficiency virus 1; assay: Potency index, ratio of IC50 for Bevirimat to IC50 for test compound for antiviral activity against wild type HIV1 NL4-3 infected in human MT4 cells by p24 ELISA; assay type: functional
[12] = Elimination half life in healthy humans; assay type: ADME; settings: human, in vivo; read-out: beta t1/2

Work on `O=C(/C=C/c1ccc(O)c(O)c1)O[C@H](C(=O)O)[C@H](OC(=O)/C=C/c1ccc(O)c(O)c1)C(=O)O` [CHICORIC ACID] yielded a pIC50 [1] of 5.38.

In the case of `O=C(O)/C=C/c1ccc(O)c(O)c1` [CAFFEIC ACID], the “Ratio CC50/IC50” value [2] was less than 5 and the pIC50 [3] was less than 6.00.

With `O=C(/C=C/c1ccc(O)c2c1[C@H](C(=O)O)[C@@H](c1ccc(O)c(O)c1)O2)O[C@H](Cc1ccc(O)c(O)c1)C(=O)O` [LITHOSPERMIC ACID] the pIC50 [4] was 5.70.

For `C=C(C)[C@@H]1CC[C@]2(C(=O)N3CCN(C(=O)/C=C/c4ccc(OC)c(OC)c4)CC3)CC[C@]3(C)[C@H](CC[C@@H]4[C@@]5(C)CC[C@H](OC(=O)CC(C)(C)C(=O)O)C(C)(C)[C@@H]5CC[C@]43C)[C@@H]12`, the “Ratio IC50” value [5] was 102.41, the CC50 [6] was greater than 4.5 µM and the pIC50 [3] was 7.54. For the same compound, the “Ratio IC50” value [7] was 1.39 - 51.4 and the pIC50 [8] was 5.53.

In the case of `C=C(C)[C@@H]1CC[C@]2(C(=O)N3CCN(C(=O)/C=C/c4ccc(OCOC)c(OCOC)c4)CC3)CC[C@]3(C)[C@H](CC[C@@H]4[C@@]5(C)CC[C@H](OC(=O)CC(C)(C)C(=O)O)C(C)(C)[C@@H]5CC[C@]43C)[C@@H]12`, the CC50 [6] was greater than 4.5 µM and the pIC50 [3] was 7.30.

With `C=C(C)[C@@H]1CC[C@]2(C(=O)N3CCN(C(=O)/C=C/c4ccc(OCOC)c(OCOC)c4)CC3)CC[C@]3(C)[C@H](CC[C@@H]4[C@@]5(C)CC[C@H](O)C(C)(C)[C@@H]5CC[C@]43C)[C@@H]12` the pIC50 [3] was less than 6.00.

For `C=C(C)[C@@H]1CC[C@]2(C(=O)N3CCN(C(=O)/C=C/c4ccc(OC)c(OC)c4)CC3)CC[C@]3(C)[C@H](CC[C@@H]4[C@@]5(C)CC[C@H](O)C(C)(C)[C@@H]5CC[C@]43C)[C@@H]12`, the pIC50 [3] was less than 6.00.

Work on `O=C(/C=C/c1ccc(O)c(O)c1)O[C@@H]1C[C@](O)(C(=O)O)C[C@@H](OC(=O)/C=C/c2ccc(O)c(O)c2)[C@H]1O` yielded a pIC50 [1] of 5.72.

With `C=C(C)[C@@H]1CC[C@]2(C(=O)N3CCN(C(=O)/C=C/c4ccc(O)c(O)c4)CC3)CC[C@]3(C)[C@H](CC[C@@H]4[C@@]5(C)CC[C@H](OC(=O)CC(C)(C)C(=O)O)C(C)(C)[C@@H]5CC[C@]43C)[C@@H]12` the “Ratio IC50” value [5] was 78.93, the CC50 [6] was greater than 4.5 µM and the pIC50 [3] was 7.55. For the same compound, the pIC50 [8] was 5.66.

With `C=C(C)[C@@H]1CC[C@]2(C(=O)N3CCN(CCCCC(=O)N4CCN(C(=O)/C=C/c5ccc6c(c5)OCO6)CC4)CC3)CC[C@]3(C)[C@H](CC[C@@H]4[C@@]5(C)CC[C@H](O)C(C)(C)[C@@H]5CC[C@]43C)[C@@H]12` the pIC50 [3] was less than 6.00.

For `O=C(/C=C/c1ccc2c(c1)OCO2)N1CCNCC1`, the CC50 [6] was greater than 90 µM and the pIC50 [3] was less than 4.05.

Work on `C=C(C)[C@@H]1CC[C@]2(C(=O)N3CCNCC3)CC[C@]3(C)[C@H](CC[C@@H]4[C@@]5(C)CC[C@H](OC(=O)CC(C)(C)C(=O)O)C(C)(C)[C@@H]5CC[C@]43C)[C@@H]12` yielded a CC50 [6] greater than 1.5 µM and a pIC50 [3] of 6.31.

For `C=C(C)[C@@H]1CC[C@]2(C(=O)O)CC[C@]3(C)[C@H](CC[C@@H]4[C@@]5(C)CC[C@H](OC(=O)CC(C)(C)C(=O)O)C(C)(C)[C@@H]5CC[C@]43C)[C@@H]12` [BEVIRIMAT], the Activity [9] was 98%, the CC50 [6] was greater than 4.5 µM and the pIC50 [3] was 7.19. For the same compound, the t1/2 [10] was 0.9 h and the pIC50 [8] was 5.11.

With `O=C(O)/C=C/c1ccc2c(c1)OCO2` the CC50 [6] was greater than 90 µM and the pIC50 [3] was less than 4.05.

For `C=C(C)[C@@H]1CC[C@]2(C(=O)N3CCN(CCCCC(=O)N4CCN(C(=O)/C=C/c5ccc6c(c5)OCO6)CC4)CC3)CC[C@]3(C)[C@H](CC[C@@H]4[C@@]5(C)CC[C@H](OC(=O)CC(C)(C)C(=O)O)C(C)(C)[C@@H]5CC[C@]43C)[C@@H]12`, the “Ratio IC50” value [5] was 460.83, the CC50 [6] was greater than 4.5 µM and the pIC50 [3] was 7.92. The “Ratio IC50” value [7] was 1.39 - 51.4 and the pIC50 [8] was 5.26.

For `C=C(C)[C@@H]1CC[C@]2(C(=O)N3CCN(C(=O)/C=C/c4ccc5c(c4)OCO5)CC3)CC[C@]3(C)[C@H](CC[C@@H]4[C@@]5(C)CC[C@H](O)C(C)(C)[C@@H]5CC[C@]43C)[C@@H]12`, the pIC50 [3] was less than 6.00.

In the case of `C=C(C)[C@@H]1CC[C@]2(C(=O)NCCCCCCCNC(C)=O)CC[C@]3(C)[C@H](CC[C@@H]4[C@@]5(C)CC[C@H](O)C(C)(C)[C@@H]5CC[C@]43C)[C@@H]12`, the inhibition (COS) was “Active”.

For `C=C(C)[C@@H]1CC[C@]2(C(=O)N3CCN(C(=O)/C=C/c4ccc5c(c4)OCO5)CC3)CC[C@]3(C)[C@H](CC[C@@H]4[C@@]5(C)CC[C@H](OC(=O)CC(C)(C)C(=O)O)C(C)(C)[C@@H]5CC[C@]43C)[C@@H]12`, the “Ratio IC50” value [5] was 7.89 - 7.9, the Activity [9] was 99% and the “Ratio IC50” value [11] was 3. The CC50 [6] was greater than 4.5 µM, the pIC50 [3] was 7.72 and the “Ratio IC50” value [7] was 51. For the same compound, the t1/2 [10] was 2.13 h, the pIC50 [8] was 6.82 and the half-life [12] was 56.3 to 69.5 h.

Source: ChEMBL document CHEMBL3865845 (J Med Chem, 2016)
